In the library only some 1.9% were active in any assay of this set; here they are far more common.
UBC13 inh – blocks human UBC13 polyubiquitin chain formation. TR-FRET. hit rate 0.47% among 330,000. AID 485273. P61088. inhibition, % at 20 µM; in the data active means inhibition above about 45%, passing the limit was not always enough
proCasp3 act – activates human procaspase-3 | P42574 | recombinant procaspase-3 D3A, Ac-DEVD-pNA absorbance 405 nm | activation, % at 8.5 µM | hit rate 0.11% among 330,000;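 active means activation above the mean of all tested compounds plus 3 SD, cut at about 21% in these data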;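 further: 0% = DMSO alone and 100% = DMSO wells spiked with extra 5 µM PC-3 D3A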
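Test system: Procaspase-3 D3A mutant, all three cleavage aspartates alanine | Dosing: Single dose, 8.5 µM nominal compound, 0.8% DMSO | Schedule: 1 h preincubation, 2 h reaction | Technique: 405 nm absorbance of p-nitroaniline, reads at 0 and 120 min | Repeats: One well per compound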
IDE cell inh – inhibitors of human insulin-degrading enzyme in cells; hit rate 0.41% among 320,000; inhibition, % at 5.59 µM; AID 434962; HEK cells, FAbetaB cleavage, fluorescence polarization;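 active means percent inhibition above the average of all tested compounds plus 3 SD, set per screening campaign, cut at about 16% in these data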;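 further: IDE supplied by intact live HEK cells; FP after avidin binding of uncleaved biotin substrate so inhibition keeps polarization high; 0% = DMSO wells and 100% = 60 µM reference IDE inhibitor Ii1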
procasp7 counter – counter-screen for procaspase-3 activators: activators of human procaspase-7 | activation, % at 8.5 µM | recombinant procaspase-7, Ac-DEVD-pNA absorbance 405 nm; D23A/D198A/D206A triple mutant, cannot self-cleave; scale: DMSO 0, 5 µM enzyme 100 | hit rate 0.093% among 330,000;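 active means percent activation above the screen-wide mean plus 3 SD, cut at about 25% in these data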
Target sequence (P55210 whole entry D23A/D198A/D206A): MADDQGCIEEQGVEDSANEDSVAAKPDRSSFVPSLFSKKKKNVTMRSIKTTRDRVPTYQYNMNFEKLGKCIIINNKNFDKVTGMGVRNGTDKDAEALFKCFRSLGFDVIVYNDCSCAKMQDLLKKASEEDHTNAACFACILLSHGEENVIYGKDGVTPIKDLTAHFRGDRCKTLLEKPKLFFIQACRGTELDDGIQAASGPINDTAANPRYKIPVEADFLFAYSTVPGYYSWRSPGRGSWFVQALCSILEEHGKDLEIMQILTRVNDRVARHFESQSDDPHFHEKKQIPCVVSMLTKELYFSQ
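System: Procaspase-7 triple mutant (PC-7 D3A); measure: % activation from two-timepoint absorbance difference, scaled to controls; times: 1 h compound preincubation, 2 h substrate cleavage, 25 °C; also added: Ac-DEVD-pNA substrate, 400 µM as added; measured by: Epi-absorbance of released pNA at 405 nm, two timepoints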
IDE act – IDE (human) activation, cell-based. AID 493087. HEK cells, FAbeta-B cleavage, fluorescence polarization; 0% vehicle, 100% cell-free pure enzyme wells. activation, % at 5.96 µM. hit rate 0.073% among 340,000. P14735;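 active means activation above the mean of all tested compounds plus 3 SD, set per screening campaign, cut at about 17% in these data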
PHOSPHO1 block – PHOSPHO1 (human) inhibition | Q8TCT1 | recombinant PHOSPHO1, absorbance phosphatase assay | inhibition, % at 13.3 µM | hit rate 1.1% among 290,000; in the data active means inhibition above about 60%
* = called active by the depositor; . = no result given.

SMILES	UBC13 inh	proCasp3 act	IDE cell inh	procasp7 counter	IDE act	PHOSPHO1 block
CC12CCC(=O)N1C(C(=O)Nc1nc(-c3cc(F)ccc3F)cs1)CS2 (stereo unspecified)	-5	0	-2	3	-3	.
CCOC(=O)c1c(C)[nH]c(C(=O)N/N=C/c2ccc(OC)c(OC)c2)c1C	-3	-3	6	6	6	75*
O=C(C[n+]1cccc2ccccc21)c1ccc(Br)cc1	2	1	2	6	3	25
NCCCC[C@H]1CN=C(N)N1CCc1cccc2ccccc12	5	4	0	7	1	.
CCOC(=O)CC1C(=O)NCCN1Cc1cccs1 (stereo unspecified)	11	-7	4	2	-2	64*
Cc1ccc(C2(C)NC(=O)N(CC(=O)NCCC3=CCCCC3)C2=O)cc1 (stereo unspecified)	1	0	2	2	5	16
COc1cc(/C=C2\SC(=S)N(NC(=O)c3cccc(O)c3)C2=O)ccc1O	-103	.	.	.	-91	19
COCc1n[nH]c(=S)n1-c1ccccc1	-4	5	3	-4	-32	64*
Cc1cc(Nc2cccc(Cl)c2)nc(NCc2ccccc2)n1	49*	1	0	5	5	-10
CCN(c1cccc(C)c1)S(=O)(=O)c1ccc(-n2cccn2)cc1	-5	-3	-2	-2	2	-1
Cc1ccc(-c2n[nH]c(=S)n2C)cc1	.	.	.	.	-2	94*
CC(=O)Nc1ccc(S(=O)(=O)N(C)c2ccc(OCC(=O)NCCc3ccccc3F)cc2)cc1	.	.	.	.	-3	.
CCOC(=O)c1cccc(NC(=O)CC2Oc3ccccc3NC2=O)c1 (stereo unspecified)	-1	10	-2	0	1	25
O=C(CSc1nnc(-c2ccncc2)n1Cc1ccco1)Nc1ccccc1Cl	-2	-2	9	-7	4	19
FC(F)(F)c1cnc(-n2cc[nH]c2=S)c(Cl)c1	-4	0	2	-2	1	98*
CC(C)CN(C(=O)CSc1nc2ccccc2o1)c1c(N)n(Cc2ccccc2)c(=O)[nH]c1=O	-1	4	-3	-3	0	.
CCN(C(=O)CSc1n[nH]c(-c2ccc(OC)cc2)n1)c1c(N)n(Cc2ccccc2)c(=O)[nH]c1=O	.	.	.	.	6	.
COC(=O)C(NNc1ccccc1)(NC(=O)c1ccc(F)cc1)C(F)(F)F (stereo unspecified)	-8	-5	-2	7	6	92*
CCC1(c2ccccc2)NC(=O)N(CC(=O)Nc2ccccc2N2CCCC2)C1=O (stereo unspecified)	2	-10	-1	-7	-1	.
CN(C)C(=S)SCC(=O)Nc1cccc(C(F)(F)F)c1	1	4	2	-5	0	67*
Cc1nn2c(=O)cc(CSCC(=O)Nc3ccccc3Cl)nc2s1	-6	2	4	7	0	32
COc1cc(CNC(=O)c2ccc3oc(C(C)C)nc3c2)cc(OC)c1	-4	-1	3	5	5	40
O=C(Cn1cc([N+](=O)[O-])cn1)N1CCCc2ccccc21	4	-5	1	-2	-1	64*
CCOC(=O)c1ccc(NC(=O)CN2CCN(C(=O)c3ccco3)CC2)cc1	-3	9	6	1	3	75*
OCCC1CN(Cc2nc(-c3ccccc3)cs2)CCN1Cc1ccc(F)cc1 (stereo unspecified)	-2	0	3	0	-2	-19
CCOCCCNC(=S)NCCNc1nc2c(C)cccc2cc1C#N	12	1	2	-5	3	61*
COc1ccc(CCNc2nc(-c3ccncc3)cs2)cc1OC	18	5	5	0	0	13
C=CC[C@]12CCc3sccc3C1N(c1ccc(C(=O)OCC)cc1)C2=O (stereo partly specified)	-8	8	0	-7	0	.
Cc1cc(=O)oc2c(C)c(OC(C)C(=O)NCCCN3CCOCC3)ccc12 (stereo unspecified)	3	-7	7	10	0	64*

From PubChem
